Several values for one entry are separate records, joined by “and”; a condition that tells them apart may be missing. Equal entries are not always repeated.
Legend:
[1] = test system: Mus musculus; assay: Tested in vivo for the effective dose administered orally in mouse hypothermia assay; format: functional; conditions: po
In short: (§1)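 Charles River CF-1 mice (18-22 g, 4 per dose), housed individually 20 min before testing. Rectal temperature taken before dosing and 20 min after (sc 0.1 mL; oral 0.2 mL by gavage needle). A drop of ≥2 °F counted as positive. Doses started at 30 mg/kg and fell by half-log until 0/4 responded.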

[2] = test system: Mus musculus; assay: In vivo effective dose administered subcutaneously in mouse hypothermia assay.; format: functional; conditions: sc; in short: as §1
[3] = test system: Mus musculus; assay: Behavioral time in mouse face to face assay at 36 umol/kg administered subcutaneously; format: functional
In short: (§2)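 Male CF-1 mice (Charles River, 19-29 g), 8 pairs per dose, dosed sc, ip or orally in 0.25% methylcellulose or 0.1% citric acid; 30 min absorption housed with familiar partner. Pairs from different home cages placed in small litter-floored cage; face-to-face interaction duration scored visually for 3 min. Wilcoxon rank sum (two-tailed) vs daily control, p < 0.05.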

[4] = test system: Mus musculus; assay: Behavioral time in mouse face to face assay at 0.4 umol/kg administered subcutaneously; format: functional; in short: as §2
[5] = test system: Mus musculus; assay: Behavioral time in mouse face to face assay at 3.6 umol/kg administered subcutaneously; format: functional; in short: as §2
[6] = test system: Mus musculus; assay: Behavioral time in mouse face to face assay at 0 umol/kg administered subcutaneously; format: functional; in short: as §2
[7] = test system: Rattus norvegicus; assay: Effect on the synthesis rate of dopamine (DOPA) accumulation at the dose of 3.6 umol/kg in the rat ventral limbic brain region; format: functional, Limbic system
In short: (§3)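 Male Sprague-Dawley rats dosed sc with drug or vehicle at time zero. NSD 1015 (100 mg/kg ip) given 15 min later to block aromatic decarboxylase. Brain DOPA and 5-HTP measured by electrochemical detection with peak integration. Expressed as percent change from NSD 1015 plus saline controls. Control and test groups N = 6 each, compared by unpaired t test.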

[8] = test system: Rattus norvegicus; assay: Effect on the synthesis rate of 5 HTP accumulation at the dose of 3.6 umol/kg in the rat ventral limbic brain region; format: functional, Limbic system; in short: as §3
[9] = organism: Felis catus; assay: Maximum decrease observed; format: functional; design: unit not given here
[10] = test system: Felis catus; assay: Maximum decrease on arterial blood pressure at 1 mg/kg; format: functional
In short: (§4)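 Adult cats (2.5-4.0 kg) anesthetized with ketamine 11 mg/kg im, then chloralose 80 mg/kg iv. Femoral artery cannulated for blood pressure, femoral vein for drug. Ventilated, paralyzed with gallamine 4 mg/kg iv, rectal temperature held at 37-38 °C. Cumulative iv doses given at 20-min intervals. Maximum decrease reported following a 1 mg/kg iv dose.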

[11] = test system: Felis catus; assay: Dose on arterial blood pressure (BP) in anesthetized cat; format: functional; in short: as §4
[12] = organism: Felis catus; assay: Dose at which the SND has been reduced to 50% of the pretreatment value; format: functional
In short: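 Adult cats (2.5-4.0 kg), ketamine 11 mg/kg im then chloralose 80 mg/kg iv, ventilated, gallamine-paralyzed, rectal temperature 37-38 °C. Sympathetic nerve discharge quantified by cumulative integration. Cumulative iv doses were given at 20-min intervals. Value is the dose reducing discharge to 50% of pretreatment.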

[13] = test system: Mus musculus; assay: Behavioral time in mouse face to face assay at 34 umol/kg administered subcutaneously; format: functional; in short: as §2
[14] = test system: Mus musculus; assay: Behavioral time in mouse face to face assay at 0.3 umol/kg administered subcutaneously; format: functional; in short: as §2
[15] = test system: Mus musculus; assay: Behavioral time in mouse isolation-induced aggression assay at 34 umol/kg administered intraperitoneally; format: functional
In short: (§5)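 Male CF-1 mice. Residents were isolated singly for at least 1 month; group-housed intruders were kept 4-6/cage. Mice weighed 28-30 g at first test. Residents got drug ip or orally in 0.25% methylcellulose or 0.1% citric acid 30 min before an untreated intruder was introduced. Latency to fighting was recorded, capped at 600 s. Dosing was blind, 6/group (vehicle n = 12), Wilcoxon rank sum.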

[16] = test system: Mus musculus; assay: Behavioral time in mouse face to face assay at 3.4 umol/kg administered subcutaneously; format: functional; in short: as §2
[17] = test system: Mus musculus; assay: Behavioral time in mouse isolation-induced aggression assay at 10 umol/kg administered intraperitoneally; format: functional; in short: as §5
[18] = test system: Mus musculus; assay: Behavioral time in mouse isolation-induced aggression assay at 3.4 umol/kg administered intraperitoneally; format: functional; in short: as §5
[19] = test system: Mus musculus; assay: Tested in vivo for the maximum temperature decrease in mouse hypothermia assay.; format: functional
In short: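 CF-1 mice (18-22 g, 4 per dose), dosed sc or orally. Rectal temperature measured before dosing and 20 min after. The mean maximum temperature drop (°F) at 20 min after any dose is recorded as an efficacy index.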

[20] = test system: Rattus norvegicus; assay: Effect on the synthesis rate of dopamine (DOPA) accumulation at the dose of 3.4 umol/kg in the rat ventral limbic brain region; format: functional, Limbic system; in short: as §3
[21] = test system: Rattus norvegicus; assay: Effect on the synthesis rate of 5 HTP accumulation at the dose of 3.4 umol/kg in the rat ventral limbic brain region; format: functional, Limbic system; in short: as §3
[22] = test system: Rattus norvegicus; assay: Effect on the synthesis rate of dopamine (DOPA) accumulation at the dose of 100 umol/kg in the rat ventral limbic brain region; format: functional, Limbic system; in short: as §3
[23] = test system: Rattus norvegicus; assay: Effect on the synthesis rate of dopamine (DOPA) accumulation at the dose of 10 uM/kg in the rat ventral limbic brain region; format: functional, Limbic system; in short: as §3
[24] = test system: Rattus norvegicus; assay: Effect on the synthesis rate of 5 HTP accumulation at the dose of 10 umol/kg in the rat ventral limbic brain region; format: functional, Limbic system; in short: as §3
[25] = test system: Rattus norvegicus; assay: Effect on the synthesis rate of 5 HTP accumulation at the dose of 100 umol/kg in the rat ventral limbic brain region; format: functional, Limbic system; in short: as §3

With `C=CCN[C@@H]1CCc2cccc(O)c2[C@@H]1CC=C` the ED50 [1] was greater than 107 µmol/kg, the ED50 [2] was 1.1 µmol/kg and the Time [3] was 2.6 s. For the same compound, the Time [4] was 0.8 s, the Time [5] was 0.5 s and the Time [6] was 0.8 s. It also gave a Change [7] of 38% and a Change [8] of -48%.

`C=CC[C@H]1c2c(cccc2OC)CC[C@H]1NCC1CC1` showed a Max decrease [9] of 10, a Max decrease [10] of 58 and a BP [11] of 65%. For the same compound, the ED50 [12] was 0.27 µmol/kg, the ED50 [1] was 134 µmol/kg and the ED50 [2] was 18 µmol/kg.

`C=CCN[C@@H]1CCc2cccc(OC)c2[C@@H]1CO` gave a Max decrease [9] of 5, a Max decrease [10] of 48 and a BP [11] of 82%. For the same compound, the ED50 [12] was 0.09 µmol/kg, the ED50 [1] was greater than 106 µmol/kg and the ED50 [2] was 1.4 µmol/kg.

`C=CCN[C@@H]1CCc2cccc(OC)c2[C@@H]1CC=C` was tested, and the Max decrease [9] was 18, the Max decrease [10] was 58 and the BP [11] was 70%. For the same compound, the ED50 [12] was 0.54 µmol/kg, the ED50 [1] was 44 µmol/kg and the ED50 [2] was 7.9 µmol/kg. The Time [13] was 4.3 s, the Time [14] was 0.9 s and the Time [15] was 290 s. For the same compound, the Time [16] was 1.4 s, the Time [17] was 130 s and the Time [18] was 45 s. For the same compound, the Time [6] was 1.1 s, the TMP.decrease [19] was 9.8 degrees F and 6.6 degrees F and the Change [20] was -21%. The Change [21] was -60%.

For `C=CC[C@H]1c2c(cccc2OC)CC[C@H]1NCCC`, the Max decrease [9] was 10, the Max decrease [10] was 57 and the BP [11] was 85%. For the same compound, the ED50 [12] was 0.27 µmol/kg, the ED50 [1] was 78 µmol/kg and the ED50 [2] was 3.4 µmol/kg. The TMP.decrease [19] was 7.6 degrees F and 6 degrees F, the Change [20] was 2.2% and the Change [21] was -50%.

`CCC[C@H]1c2c(O)cccc2CC[C@H]1N(CCC)CCC` showed an ED50 [1] greater than 92 µmol/kg, an ED50 [2] of 9.5 µmol/kg and a TMP.decrease [19] of 6.9 degrees F.

With `CCCN[C@@H]1CCc2cccc(OC)c2[C@@H]1CCC` the ED50 [1] was greater than 101 µmol/kg, the ED50 [2] was 14 µmol/kg and the TMP.decrease [19] was 6.5 degrees F.

For `C=CC[C@H]1c2cccc(OC)c2CC[C@H]1NCCC`, the Change [22] was -24%, the Change [23] was 35% and the Change [24] was 17%. For the same compound, the Change [25] was -36%.

Work on `C=CC[C@H]1c2c(cccc2OC)CC[C@H]1N(CCC)CCC` yielded an ED50 [2] greater than 89 µmol/kg.

From ChEMBL document CHEMBL1126613, “Centrally acting serotonergic agents. Synthesis and structure-activity relationships of C-1- or C-3-substituted derivatives of 8-hydroxy-2-(di-n-propylamino)tetralin” (J Med Chem, 1993)
